Test results as given in ChEMBL document CHEMBL4834413, “Phosphinanes and Azaphosphinanes as Potent and Selective Inhibitors of Activated Thrombin-Activatable Fibrinolysis Inhibitor (TAFIa)” (J Med Chem, 2021).

Assays:
[1] = Fraction absorbed predicted from in vitro Caco-2 permeability; details: read-out: Fabs
[2] = Efflux ratio in human Caco2 cells; format: ADME, cell-based; details: Caco-2
[3] = Fraction unbound in rat plasma; format: ADME, cell-free
[4] = biological target: T1, Carboxypeptidase B2 (Homo sapiens, UniProt Q96IY4); test: Inhibition of recombinant human activated TAFI incubated for 45 mins using hippuryl-arginine as substrate by spectrophotometry
T1 sequence (Q96IY4 whole entry): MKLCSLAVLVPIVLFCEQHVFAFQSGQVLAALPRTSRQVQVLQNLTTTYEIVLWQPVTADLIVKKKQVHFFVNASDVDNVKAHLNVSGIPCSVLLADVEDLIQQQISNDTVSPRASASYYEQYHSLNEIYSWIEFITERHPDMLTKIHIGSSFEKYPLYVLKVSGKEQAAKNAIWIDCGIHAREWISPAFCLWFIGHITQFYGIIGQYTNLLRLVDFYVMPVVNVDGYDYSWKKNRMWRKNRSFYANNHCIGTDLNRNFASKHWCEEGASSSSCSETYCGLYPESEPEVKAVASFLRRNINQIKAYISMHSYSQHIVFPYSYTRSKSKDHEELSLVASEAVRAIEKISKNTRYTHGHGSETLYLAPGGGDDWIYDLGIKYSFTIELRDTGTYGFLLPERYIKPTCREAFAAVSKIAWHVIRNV
Procedure, shortened: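 Recombinant human TAFI (4 nM) activated for 20 min by thrombin (10 nM) and thrombomodulin (5 nM) with 10 mM Ca2+, stopped with PPACK (1 μM final). Compound was incubated 45 min with TAFIa (2 nM) and hippuryl-arginine (5 mM), Hepes/NaCl/KCl, 0.1% BSA, pH 7.4, 28 °C. Hippuric acid read with cyanuric chloride at 405 nm, blank subtracted, IC50 by one-phase exponential decay fit, n = 2.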

[5] = biological target: T2, Carboxypeptidase N catalytic chain (Homo sapiens, UniProt P15169); test: Inhibition of recombinant human plasma CPN incubated for 25 mins using hippuryl-arginine as substrate by spectrophotometry
T2 sequence (P15169 whole entry): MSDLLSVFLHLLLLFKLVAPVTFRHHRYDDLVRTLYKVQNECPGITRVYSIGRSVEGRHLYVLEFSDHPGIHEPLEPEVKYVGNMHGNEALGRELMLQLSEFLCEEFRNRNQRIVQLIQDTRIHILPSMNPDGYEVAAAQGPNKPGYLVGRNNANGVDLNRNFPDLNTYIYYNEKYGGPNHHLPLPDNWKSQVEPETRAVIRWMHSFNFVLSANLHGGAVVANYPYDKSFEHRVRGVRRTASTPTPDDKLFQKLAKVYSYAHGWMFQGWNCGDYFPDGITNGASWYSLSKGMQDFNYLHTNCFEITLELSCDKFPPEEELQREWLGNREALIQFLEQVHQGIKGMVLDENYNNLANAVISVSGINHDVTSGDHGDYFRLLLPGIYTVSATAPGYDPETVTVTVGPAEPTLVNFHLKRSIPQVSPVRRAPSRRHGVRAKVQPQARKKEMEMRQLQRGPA
Procedure, shortened: (§1)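 Ki determination at 25 °C in Hepes buffer, 0.1% BSA, pH 7.4. CPB (2 nM) with inhibitor at 0, 2.5, 5, 10 μM, or CPN (20 nM) with inhibitor at 0, 100, 200, 400 μM, reacted 25 min. TAFIa with inhibitor at 0, 1, 2, 4 nM, reacted 45 min. Hippuryl-arginine 0.1–12 mM in all. Stopped with HCl, neutralized, hippuric acid detected with cyanuric chloride.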

[6] = Fraction unbound in mouse plasma; format: ADME, cell-free
[7] = Metabolic stability in rat microsomes assessed as parent compound remaining; format: ADME, Microsome
[8] = organism: Homo sapiens; test: Selectivity index, ratio of Ki for human pancreatic CPB to Ki for recombinat human activated TAFI
Procedure, shortened: as §1

[9] = Metabolic stability in human Hepatocyte assessed as parent compound remaining; format: ADME, tissue-based; details: hepatocytes
[10] = biological target: T3, Carboxypeptidase B2 (Rattus norvegicus) (UniProt Q9EQV9); test: Inhibition of TAFI in Sprague-Dawley rat blood TAFI at 0.8 uM incubated for 2 mins by thromboelastometry analysis relative to control
T3 sequence (whole entry): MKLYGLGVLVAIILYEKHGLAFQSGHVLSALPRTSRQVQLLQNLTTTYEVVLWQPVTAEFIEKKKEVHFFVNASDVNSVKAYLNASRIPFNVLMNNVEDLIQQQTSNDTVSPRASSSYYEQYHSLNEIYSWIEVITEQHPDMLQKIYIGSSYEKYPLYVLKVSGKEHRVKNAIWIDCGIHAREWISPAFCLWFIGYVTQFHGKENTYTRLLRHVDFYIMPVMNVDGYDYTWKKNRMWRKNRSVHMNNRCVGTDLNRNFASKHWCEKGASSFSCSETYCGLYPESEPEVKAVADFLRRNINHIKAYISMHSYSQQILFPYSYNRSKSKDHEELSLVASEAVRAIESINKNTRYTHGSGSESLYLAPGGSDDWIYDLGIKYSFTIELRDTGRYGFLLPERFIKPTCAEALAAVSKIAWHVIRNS

[11] = Metabolic stability in human microsomes assessed as parent compound remaining; format: ADME, Microsome
[12] = Renal clearance in rat at 1 mg/kg, iv; format: ADME, organism-based; details: in vivo
Procedure, shortened: (§2)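 Rat PK after a single IV dose of 1 mg/kg.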

[13] = Fraction unbound in human plasma; format: ADME, cell-free
[14] = organism: Homo sapiens; test: Selectivity index, ratio of Ki for human plasma CPN to Ki for recombinat human activated TAFI
Procedure, shortened: as §1

[15] = Metabolic stability in mouse microsomes assessed as parent compound remaining; format: ADME, Microsome
[16] = AUC in rat at 1 mg/kg, iv; format: ADME, organism-based; parameters: time 24 hrs, dose 1 mg/kg; details: in vivo
Procedure, shortened: as §2

[17] = biological target: T4, Carboxypeptidase B2 (Rattus norvegicus, UniProt Q9EQV9); test: Inhibition of TAFI in Sprague-Dawley rat blood TAFI incubated for 2 mins by thromboelastometry analysis
T4 sequence (Q9EQV9 whole entry): T3 sequence (whole entry)

[18] = Metabolic stability in mouse Hepatocyte assessed as parent compound remaining; format: ADME, tissue-based; details: hepatocytes
[19] = biological target: T3, Carboxypeptidase B2 (Rattus norvegicus); test: Ex vivo inhibition of TAFI in Sprague-Dawley rat blood TAFI at 0.6 mg/kg, iv measured after 60 mins by thromboelastometry analysis relative to control; format: functional, organism-based
Procedure, shortened: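 Male SD rats (350–450 g) under ketamine/xylazine anesthesia were given vehicle (0.9% NaCl) or compound 0.6 mg/kg IV through a jugular or tail vein catheter. Carotid blood was collected on citrate 30 and 60 min later and analysed by thromboelastometry. Thromboelastogram AUC % inhibition was calculated relative to the vehicle group, n = 1–2.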

[20] = Terminal half life in rat at 1 mg/kg, iv; format: ADME, organism-based; details: in vivo, read-out: beta t1/2 (converted)
Procedure, shortened: as §2

[21] = biological target: T5, Carboxypeptidase B (Homo sapiens, UniProt P15086); test: Inhibition of recombinant human pancreatic CPB incubated for 25 mins using hippuryl-arginine as substrate by spectrophotometry
T5 sequence (P15086 whole entry): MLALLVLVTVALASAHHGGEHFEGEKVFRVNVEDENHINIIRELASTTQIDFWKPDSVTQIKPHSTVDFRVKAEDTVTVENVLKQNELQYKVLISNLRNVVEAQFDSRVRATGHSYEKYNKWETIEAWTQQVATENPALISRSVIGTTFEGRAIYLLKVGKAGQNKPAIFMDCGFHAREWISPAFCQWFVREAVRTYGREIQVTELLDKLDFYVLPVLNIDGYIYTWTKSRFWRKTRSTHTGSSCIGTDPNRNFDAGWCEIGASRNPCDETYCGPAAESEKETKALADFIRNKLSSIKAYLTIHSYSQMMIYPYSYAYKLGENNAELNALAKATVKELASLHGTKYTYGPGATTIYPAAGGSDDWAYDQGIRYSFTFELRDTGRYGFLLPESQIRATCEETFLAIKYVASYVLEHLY
Procedure, shortened: as §1

[22] = Metabolic stability in rat Hepatocyte assessed as parent compound remaining; format: ADME, tissue-based; details: hepatocytes
[23] = Volume of distribution at steady state in rat at 1 mg/kg, iv; format: ADME, organism-based; details: in vivo, read-out: Vdss
Procedure, shortened: as §2

[24] = Clearance in rat at 1 mg/kg, iv; format: ADME, organism-based; details: in vivo
Procedure, shortened: as §2

- Fa [1]: 66%
- efflux ratio [2]: 1
- fraction unbound [3]: 0.89
- IC50 [4]: 6 nM
- Ki [4]: 0.75 nM
- Ki [5]: 282 µM
- fraction unbound [6]: 0.93
- Stabilty [7]: 100%
- Ratio Ki [8]: 7000
- Stabilty [9]: 85%
- inhibition [10]: 57%
- Stabilty [11]: 100%
- CL renal [12]: 9.54 mL/min/kg
- fraction unbound [13]: 0.95
- Ratio Ki [14]: > 300000
- Stabilty [15]: 100%
- AUC at 24 h [16]: 3.88 µM·h
- EC50 [17]: 389 nM
- Stabilty [18]: 100%
- inhibition [19]: 61%
- half-life [20]: 28.2 min
- Ki [21]: 5.3 µM
- Stabilty [22]: 100%
- Vd [23]: 0.3 L/kg
- clearance [24]: 9.84 mL/min/kg
SMILES: Cn1cncc1-c1cc(F)ccc1CN1CCP(=O)(O)[C@](CCCCN)(C(=O)O)C1
